Activity calls are given as the source filed them.
Assays:
SK-OV-3 = test: Cytotoxicity against human SKOV3 cells assessed as cell growth at 80 nM by sulforhodamine B assay relative to control; assay type: functional; settings: read-out: Activity
K562 = test: Cytotoxicity against human K562 cells assessed as cell growth at 80 nM by sulforhodamine B assay relative to control; assay type: functional; settings: read-out: Activity
ACHN [1] = test: Cytotoxicity against human ACHN cells assessed as cell growth at 8 nM by sulforhodamine B assay relative to control; assay type: functional; settings: read-out: Activity
How it was run: (§1)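 Run at NCI in the DTP 60-cell-line human tumor panel by standard procedure. Compounds were first screened at a single concentration, then tested at five tenfold-spaced concentrations. GI50 is the concentration reducing treated-cell growth to half that of untreated controls; TGI is the concentration completely halting growth.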

SK-MEL-28 = test: Cytotoxicity against human SK-MEL-28 cells assessed as cell growth at 80 uM by sulforhodamine B assay relative to control; assay type: functional; settings: read-out: Activity
SF-295 = test: Cytotoxicity against human SF295 cells by sulforhodamine B assay; assay type: functional
How it was run: (§2)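 NCI Developmental Therapeutics Program 60-cell-line human tumor panel screen, run at NCI. A single-concentration pre-screen was followed by a five-concentration dose-response in 10-fold steps. GI50 is the concentration that reduces growth of treated cells to half that of untreated control cells. TGI is the concentration that completely halts growth.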

A498 = test: Cytotoxicity against human A498 cells assessed as cell growth at 8 nM by sulforhodamine B assay relative to control; assay type: functional; settings: read-out: Activity; how it was run: as §1
T47D [2] = test: Cytotoxicity against human T47D cells assessed as cell growth at 8 nM by sulforhodamine B assay relative to control; assay type: functional; settings: read-out: Activity
786-0 = test: Cytotoxicity against human 786-0 cells by sulforhodamine B assay; assay type: functional; how it was run: as §1
BT-549 [3] = test: Cytotoxicity against human BT549 cells assessed as cell growth at 80 nM by sulforhodamine B assay relative to control; assay type: functional; settings: read-out: Activity; how it was run: as §1
HL-60(TB) = test: Cytotoxicity against human HL-60(TB) cells assessed as cell growth at 800 nM by sulforhodamine B assay relative to control; assay type: functional; settings: read-out: Activity
HT-29 = test: Cytotoxicity against human HT-29 cells assessed as cell growth at 80 uM by sulforhodamine B assay relative to control; assay type: functional; settings: read-out: Activity
LOX IMVI = test: Cytotoxicity against human LOXIMVI cells assessed as cell growth at 8 uM by sulforhodamine B assay relative to control; assay type: functional; settings: read-out: Activity
RXF 393 [4] = test: Cytotoxicity against human RXF393 cells assessed as cell growth at 80 nM by sulforhodamine B assay relative to control; assay type: functional; settings: read-out: Activity
OVCAR-4 = test: Cytotoxicity against human OVCAR4 cells by sulforhodamine B assay; assay type: functional; how it was run: as §2
HCT-116 = test: Cytotoxicity against human HCT116 cells assessed as cell growth at 800 nM by sulforhodamine B assay relative to control; assay type: functional; settings: read-out: Activity
SR = test: Cytotoxicity against human SR cells assessed as cell growth at 8 nM by sulforhodamine B assay relative to control; assay type: functional; settings: read-out: Activity
RPMI-8226 = test: Cytotoxicity against human RPMI8226 cells assessed as cell growth at 800 nM by sulforhodamine B assay relative to control; assay type: functional; settings: read-out: Activity
EKVX = test: Cytotoxicity against human EKVX cells by sulforhodamine B assay; assay type: functional
How it was run: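 Run by the NCI Developmental Therapeutics Program on its 60-line human tumour cell panel using the standard procedure. Compounds went through a single-concentration prescreen first, and those active by NCI criteria went on to a five-concentration growth-inhibition test. GI50 is the concentration that cuts growth of treated cells to half that of untreated control cells.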

Mus musculus = test: Acute toxicity in athymic nude mouse assessed as mortality at 25 mg/kg, […]; assay type: organism-based; design: dose 25 mg/kg, route intraperitoneal; settings: in vivo, ip, 576 h
T47D [5] = test: Cytotoxicity against human T47D cells assessed as cell growth at 80 nM by sulforhodamine B assay relative to control; assay type: functional; settings: read-out: Activity
PC-3 = test: Cytotoxicity against human PC3 cells assessed as cell growth at 800 nM by sulforhodamine B assay relative to control; assay type: functional; settings: read-out: Activity
Malme-3M = test: Cytotoxicity against human MALME-3M cells assessed as cell growth at 8 nM by sulforhodamine B assay relative to control; assay type: functional; settings: read-out: Activity
RXF 393 [6] = test: Cytotoxicity against human RXF393 cells assessed as cell growth at 8 nM by sulforhodamine B assay relative to control; assay type: functional; settings: read-out: Activity
MOLT-4 = test: Cytotoxicity against human MOLT4 cells assessed as cell growth at 800 nM by sulforhodamine B assay relative to control; assay type: functional; settings: read-out: Activity
BT-549 [7] = test: Cytotoxicity against human BT549 cells assessed as cell growth at 80 uM by sulforhodamine B assay relative to control; assay type: functional; settings: read-out: Activity; how it was run: as §1
MDA-MB-435 = test: Cytotoxicity against human MDA-MB-435 cells assessed as cell growth at 8 nM by sulforhodamine B assay relative to control; assay type: functional; settings: read-out: Activity
NCI/ADR-RES = test: Cytotoxicity against human NCI/ADR-RES cells assessed as cell growth at 800 nM by sulforhodamine B assay relative to control; assay type: functional; settings: read-out: Activity
ACHN [8] = test: Cytotoxicity against human ACHN cells by sulforhodamine B assay; assay type: functional; how it was run: as §1
M14 = test: Cytotoxicity against human M14 cells by sulforhodamine B assay; assay type: functional; how it was run: as §2
NCI-H23 = test: Antitumor activity against human NCI-H23 cells xenografted in mouse assessed as tumor cell killing at 4.7 mg/kg, ip qd for 4 days by MTT assay; assay type: functional, organism-based; design: dose 4.7 mg/kg
How it was run: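 Hollow-fiber assay in mice. Tumor lines were grown in RPMI-1640 with 10% FBS and 2 mM glutamine. Cells at 2 × 10^6 cells/ml were loaded into 1 mm PVDF fibers (500,000 Da cutoff), heat-sealed at 2 cm and held 24–48 h at 37 °C, 5% CO2 before implantation. Compound was given IP. Fibers were collected the day after the fourth treatment for MTT (OD 540 nm, group means). A ≥50% cut in percent net growth versus vehicle counted as positive.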

SW-620 = test: Cytotoxicity against human SW620 cells assessed as cell growth at 8 nM by sulforhodamine B assay relative to control; assay type: functional; settings: read-out: Activity
KM12 = test: Cytotoxicity against human KM12 cells assessed as cell growth at 80 nM by sulforhodamine B assay relative to control; assay type: functional; settings: read-out: Activity
NCI-H522 [9] = test: Cytotoxicity against human NCI-H522 cells assessed as cell growth at 80 uM by sulforhodamine B assay relative to control; assay type: functional; settings: read-out: Activity
NCI-H522 [10] = test: Cytotoxicity against human NCI-H522 cells assessed as cell growth at 800 nM by sulforhodamine B assay relative to control; assay type: functional; settings: read-out: Activity
MCF7 = test: Cytotoxicity against human MCF7 cells assessed as cell growth at 8 uM by sulforhodamine B assay relative to control; assay type: functional; settings: read-out: Activity
UO-31 = test: Cytotoxicity against human UO31 cells assessed as cell growth at 80 nM by sulforhodamine B assay relative to control; assay type: functional; settings: read-out: Activity
HOP-62 = test: Cytotoxicity against human HOP62 cells assessed as cell growth at 8 nM by sulforhodamine B assay relative to control; assay type: functional; settings: read-out: Activity

`C/C=C1\NC(=O)[C@H](Cc2ccccc2)NC(=O)[C@@H](C(C)C)NC(=O)[C@@H]([C@@H](C)CC)NC(=O)[C@H](NC(=O)[C@H](NC(=O)[C@H](CCCNCc2ccc(F)c(C)c2)NC(=O)[C@H]2CCCN2C(=O)[C@H](NC(=O)[C@@H](NC(=O)[C@@H](NC(=O)[C@H](NC(=O)CCCC(C)C)C(C)C)[C@@H](C)O)C(C)C)C(C)C)[C@@H](C)CC)[C@@H](C)OC(=O)[C@H](C(C)C)NC1=O` gave a growth at 0.08 µM (SK-OV-3) of 105%, a growth at 0.08 µM (K562) of 106% and a growth at 0.008 µM (ACHN [1]) of 100%. It also gave a growth at 80 µM (SK-MEL-28) of 1%, a GI50 (SF-295) of 1260 nM and a TGI (SF-295; read-out: pTGI (converted)) of 2400 nM. The growth at 0.008 µM (A498) was 102%, the growth at 0.008 µM (T47D [2]) was 104% and the GI50 (786-0) was 1290 nM. For the same compound, the LC50 (786-0) was 4.17 µM, the TGI (786-0; read-out: pTGI (converted)) was 2340 nM and the growth at 0.08 µM (BT-549 [3]) was 76%. It also gave a growth at 0.8 µM (HL-60(TB)) of 106%, a growth at 80 µM (HT-29) of 21% and a growth at 8 µM (LOX IMVI) of -85%. The growth at 0.08 µM (RXF 393 [4]) was 106%, the GI50 (OVCAR-4) was 269 nM and the TGI (OVCAR-4; read-out: pTGI (converted)) was 955 nM. The growth at 0.8 µM (HCT-116) was 104%, the growth at 0.008 µM (SR) was 90% and the growth at 0.8 µM (RPMI-8226) was 59%. For the same compound, the GI50 (EKVX) was 759 nM, the CC50 (EKVX; read-out: pLC50 (the source's name) (converted)) was 4.37 µM and the TGI (EKVX; read-out: pTGI (converted)) was 1820 nM. The Activity (Mus musculus) was “Toxic”, the growth at 0.08 µM (T47D [5]) was 90% and the growth at 0.8 µM (PC-3) was -54%. For the same compound, the growth at 0.008 µM (Malme-3M) was 108%, the growth at 0.008 µM (RXF 393 [6]) was 103% and the growth at 0.8 µM (MOLT-4) was 96%. It also gave a growth at 80 µM (BT-549 [7]) of -58%, a growth at 0.008 µM (MDA-MB-435) of 109% and a growth at 0.8 µM (NCI/ADR-RES) of 91%. It also gave an LC50 (ACHN [8]) of 4.07 µM, a GI50 (ACHN [8]; read-out: GI50) of 1120 nM and a TGI (ACHN [8]; read-out: TGI) of 2140 nM. The GI50 (ACHN [8]; read-out: pGI50 (converted)) was 1120 nM, the TGI (ACHN [8]; read-out: pTGI (converted)) was 2140 nM and the GI50 (M14) was 1350 nM. For the same compound, the TGI (M14; read-out: pTGI (converted)) was 2400 nM, the Activity (NCI-H23) was “inactive” and the growth at 0.008 µM (SW-620) was 99%. For the same compound, the growth at 0.08 µM (KM12) was 98%, the growth at 80 µM (NCI-H522 [9]) was -2% and the growth at 0.8 µM (NCI-H522 [10]) was 105%. For the same compound, the growth at 8 µM (MCF7) was -53%, the growth at 0.08 µM (UO-31) was 106% and the growth at 0.008 µM (HOP-62) was 101%.

From ChEMBL document CHEMBL1921722, “In vitro and in vivo evaluation of select kahalalide F analogs with antitumor and antifungal activities” (Bioorg Med Chem, 2011)
